Laboratory results reported in ChEMBL document CHEMBL1649231, “In vitro activities of panduratin A against clinical Staphylococcus strains” (2009).

What was measured:
Assay type in all cases: functional
Staphylococcus aureus [1] = test: Antimicrobial activity against methicillin-resistant Staphylococcus aureus assessed as intermediate resistant isolates after 24 hrs by broth microdilution method
[2] = system: Staphylococcus haemolyticus; test: Antimicrobial activity against methicillin-resistant coagulase-negative Staphylococcus haemolyticus assessed as resistant isolates after 24 hrs by broth microdilution method
[3] = system: Staphylococcus haemolyticus; test: Antimicrobial activity against methicillin-susceptible coagulase-negative Staphylococcus haemolyticus assessed as resistant isolates after 24 hrs by broth microdilution method
Staphylococcus simulans [4] = test: Antimicrobial activity against methicillin-susceptible coagulase-negative Staphylococcus simulans assessed as resistant isolates after 24 hrs by broth microdilution method
Mammaliicoccus sciuri [5] = test: Antimicrobial activity against methicillin-resistant coagulase-negative Staphylococcus sciuri assessed as intermediate resistant isolates after 24 hrs by broth microdilution method
Staphylococcus hominis [6] = test: Bactericidal activity against methicillin-resistant coagulase-negative Staphylococcus hominis after 24 hrs by plate counting method; conditions: for MBC: Staphylococcus hominis, 24 h
Mammaliicoccus sciuri [7] = test: Bactericidal activity against methicillin-susceptible coagulase-negative Staphylococcus sciuri after 24 hrs by plate counting method; conditions: for MBC: Mammaliicoccus sciuri, 24 h
Outline: (§1)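 Clinical staphylococcal isolates from patient body fluids, blood, genital secretions, pus or sputum; species by conventional methods or Vitek. Twofold dilutions in Mueller-Hinton broth, inoculum 5 × 10^5 CFU/ml, 37°C aerobic 24 h (CLSI M7-A6 microdilution). About 100 μl from each well without visible growth spread on MHA; 37°C 24 h. MBC = lowest concentration giving no growth on agar.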

Mammaliicoccus sciuri [8] = test: Antimicrobial activity against methicillin-resistant coagulase-negative Staphylococcus sciuri assessed as resistant isolates after 24 hrs by broth microdilution method
Staphylococcus hominis [9] = test: Antimicrobial activity against methicillin-susceptible coagulase-negative Staphylococcus hominis assessed as resistant isolates after 24 hrs by broth microdilution method
Staphylococcus hominis [10] = test: Antimicrobial activity against methicillin-susceptible coagulase-negative Staphylococcus hominis after 24 hrs by broth microdilution method
Outline: (§2)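 Clinical isolates came from blood, body fluids, genital secretions, pus or sputum, identified conventionally or by Vitek. MICs were run by CLSI M7-A6 broth microdilution in Mueller-Hinton broth with 5 × 10^5 CFU/ml inoculum. Agents were twofold serially diluted, starting from 10% DMSO. Drug-free and uninoculated controls were included. Plates were incubated aerobically at 37°C for 24 h; MIC is the lowest concentration giving no visible growth.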

[11] = system: Staphylococcus haemolyticus; test: Antimicrobial activity against methicillin-resistant coagulase-negative Staphylococcus haemolyticus assessed as susceptible isolates after 24 hrs by broth microdilution method
Staphylococcus simulans [12] = test: Antimicrobial activity against methicillin-resistant coagulase-negative Staphylococcus simulans after 24 hrs by broth microdilution method; outline: as §2
Mammaliicoccus sciuri [13] = test: Antimicrobial activity against methicillin-susceptible coagulase-negative Staphylococcus sciuri after 24 hrs by broth microdilution method; outline: as §2
[14] = system: Staphylococcus haemolyticus; test: Bactericidal activity against methicillin-susceptible coagulase-negative Staphylococcus haemolyticus after 24 hrs by plate counting method; conditions: for MBC: Staphylococcus haemolyticus, 24 h; outline: as §1
Staphylococcus simulans [15] = test: Antimicrobial activity against methicillin-susceptible coagulase-negative Staphylococcus simulans after 24 hrs by broth microdilution method; outline: as §2
Staphylococcus simulans [16] = test: Antimicrobial activity against methicillin-susceptible coagulase-negative Staphylococcus simulans assessed as susceptible isolates after 24 hrs by broth microdilution method
Outline: (§3)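 Clinical isolates from blood, body fluids, pus, sputum or genital secretions, identified conventionally or by Vitek, were tested alongside ATCC 29213 and ATCC 12228 controls. CLSI M7-A6 broth microdilution in Mueller-Hinton broth used twofold dilutions from a 10% DMSO solution and 5 × 10^5 CFU/ml inoculum. Drug-free and uninoculated wells served as controls; incubation was aerobic at 37°C for 24 h. MIC was the lowest concentration with no visible growth.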

Staphylococcus aureus [17] = test: Antimicrobial activity against methicillin-susceptible Staphylococcus aureus assessed as resistant isolates after 24 hrs by broth microdilution method
[18] = system: Staphylococcus epidermidis; test: Antimicrobial activity against methicillin-resistant coagulase-negative Staphylococcus epidermidis assessed as resistant isolates after 24 hrs by broth microdilution method
Staphylococcus hominis [19] = test: Antimicrobial activity against methicillin-resistant coagulase-negative Staphylococcus hominis after 24 hrs by broth microdilution method; outline: as §2
Mammaliicoccus sciuri [20] = test: Antimicrobial activity against methicillin-susceptible coagulase-negative Staphylococcus sciuri assessed as resistant isolates after 24 hrs by broth microdilution method
Staphylococcus aureus [21] = test: Antimicrobial activity against methicillin-susceptible Staphylococcus aureus assessed as susceptible isolates after 24 hrs by broth microdilution method
[22] = system: Staphylococcus epidermidis; test: Bactericidal activity against methicillin-susceptible coagulase-negative Staphylococcus epidermidis after 24 hrs by plate counting method; conditions: for MBC: Staphylococcus epidermidis, 24 h; outline: as §1
Staphylococcus simulans [23] = test: Bactericidal activity against methicillin-susceptible coagulase-negative Staphylococcus simulans after 24 hrs by plate counting method; conditions: for MBC: Staphylococcus simulans, 24 h; outline: as §1
Staphylococcus hominis [24] = test: Bactericidal activity against methicillin-susceptible coagulase-negative Staphylococcus hominis after 24 hrs by plate counting method; conditions: for MBC: Staphylococcus hominis, 24 h; outline: as §1
Staphylococcus simulans [25] = test: Antimicrobial activity against methicillin-resistant coagulase-negative Staphylococcus simulans assessed as resistant isolates after 24 hrs by broth microdilution method
[26] = system: Staphylococcus epidermidis; test: Antimicrobial activity against methicillin-susceptible coagulase-negative Staphylococcus epidermidis assessed as susceptible isolates after 24 hrs by broth microdilution method
Mammaliicoccus sciuri [27] = test: Antimicrobial activity against methicillin-susceptible coagulase-negative Staphylococcus sciuri assessed as susceptible isolates after 24 hrs by broth microdilution method; outline: as §3
Staphylococcus hominis [28] = test: Antimicrobial activity against methicillin-resistant coagulase-negative Staphylococcus hominis assessed as intermediate resistant isolates after 24 hrs by broth microdilution method
[29] = system: Staphylococcus epidermidis; test: Bactericidal activity against methicillin-resistant coagulase-negative Staphylococcus epidermidis after 24 hrs by plate counting method; conditions: for MBC: Staphylococcus epidermidis, 24 h
Staphylococcus aureus [30] = test: Antimicrobial activity against methicillin-resistant Staphylococcus aureus assessed as resistant isolates after 24 hrs by broth microdilution method
Staphylococcus aureus [31] = test: Bactericidal activity against methicillin-resistant Staphylococcus aureus after 24 hrs by plate counting method; conditions: for MBC: Staphylococcus aureus, 24 h
[32] = system: Staphylococcus haemolyticus; test: Antimicrobial activity against methicillin-susceptible coagulase-negative Staphylococcus haemolyticus assessed as susceptible isolates after 24 hrs by broth microdilution method
Mammaliicoccus sciuri [33] = test: Bactericidal activity against methicillin-resistant coagulase-negative Staphylococcus sciuri after 24 hrs by plate counting method; conditions: for MBC: Mammaliicoccus sciuri, 24 h; outline: as §1
Staphylococcus hominis [34] = test: Antimicrobial activity against methicillin-resistant coagulase-negative Staphylococcus hominis assessed as susceptible isolates after 24 hrs by broth microdilution method
[35] = system: Staphylococcus haemolyticus; test: Antimicrobial activity against methicillin-resistant coagulase-negative Staphylococcus haemolyticus assessed as intermediate resistant isolates after 24 hrs by broth microdilution method
Staphylococcus hominis [36] = test: Antimicrobial activity against methicillin-resistant coagulase-negative Staphylococcus hominis assessed as resistant isolates after 24 hrs by broth microdilution method
Staphylococcus hominis [37] = test: Antimicrobial activity against methicillin-susceptible coagulase-negative Staphylococcus hominis assessed as susceptible isolates after 24 hrs by broth microdilution method

C[C@H]1COc2c(N3CCN(C)CC3)c(F)cc3c(=O)c(C(=O)O)cn1c23.C[C@H]1COc2c(N3CCN(C)CC3)c(F)cc3c(=O)c(C(=O)O)cn1c23.O [LEVOFLOXACIN]
0.25 µg/mL: MIC (Staphylococcus hominis [10]) | MIC50 (Staphylococcus hominis [10]) | MIC (Staphylococcus simulans [12]) | MIC50 (Staphylococcus simulans [12]) | MIC (Mammaliicoccus sciuri [13]) | MIC50 (Mammaliicoccus sciuri [13]) | MIC (Staphylococcus simulans [15]) | MIC50 (Staphylococcus simulans [15]) | MIC (Staphylococcus hominis [19]) | MIC50 (Staphylococcus hominis [19])
0%: Activity (Staphylococcus aureus [1])
59%: Activity [2] | Activity (Mammaliicoccus sciuri [8]) | Activity [18] | Activity (Staphylococcus simulans [25]) | Activity (Staphylococcus hominis [36])
4%: Activity [3] | Activity (Staphylococcus simulans [4]) | Activity (Staphylococcus hominis [9]) | Activity (Mammaliicoccus sciuri [20])
26%: Activity [11] | Activity (Staphylococcus hominis [34])
81%: Activity (Staphylococcus aureus [21])
0.5 µg/mL: MBC (Staphylococcus hominis [6]) | MBC (Mammaliicoccus sciuri [7]) | MIC90 (Staphylococcus hominis [10]) | MIC90 (Mammaliicoccus sciuri [13]) | MBC [14] | MIC90 (Staphylococcus simulans [15]) | MBC [22] | MBC (Staphylococcus simulans [23]) | MBC (Staphylococcus hominis [24]) | MBC [29] | MBC (Staphylococcus aureus [31]) | MBC (Mammaliicoccus sciuri [33])
15%: Activity (Mammaliicoccus sciuri [5]) | Activity (Staphylococcus aureus [17]) | Activity (Staphylococcus hominis [28]) | Activity [35]
16 µg/mL: MBC90 (Staphylococcus hominis [6]) | MBC90 [29] | MBC50 (Staphylococcus aureus [31]) | MBC90 (Mammaliicoccus sciuri [33])
82%: Activity (Staphylococcus aureus [30])
4 µg/mL: MBC50 (Staphylococcus hominis [6]) | MBC90 (Mammaliicoccus sciuri [7]) | MIC90 (Staphylococcus simulans [12]) | MBC90 [14] | MIC90 (Staphylococcus hominis [19]) | MBC90 [22] | MBC90 (Staphylococcus simulans [23]) | MBC90 (Staphylococcus hominis [24]) | MBC50 [29] | MBC50 (Mammaliicoccus sciuri [33])
512 µg/mL: MBC90 (Staphylococcus aureus [31])
1 µg/mL: MBC50 (Mammaliicoccus sciuri [7]) | MBC50 [14] | MBC50 [22] | MBC50 (Staphylococcus simulans [23]) | MBC50 (Staphylococcus hominis [24])
96%: Activity (Staphylococcus simulans [16]) | Activity [26] | Activity (Mammaliicoccus sciuri [27]) | Activity [32] | Activity (Staphylococcus hominis [37])

CN(C)[C@@H]1C(O)=C(C(N)=O)C(=O)[C@@]2(O)C(O)=C3C(=O)c4c(O)cccc4[C@@](C)(O)[C@H]3C[C@@H]12 [TETRACYCLINE]
12%: Activity [3] | Activity (Staphylococcus hominis [9]) | Activity (Mammaliicoccus sciuri [20])
1 µg/mL: MBC (Mammaliicoccus sciuri [7]) | MIC50 (Staphylococcus simulans [12]) | MBC [14] | MIC50 (Staphylococcus hominis [19]) | MBC [22] | MBC (Staphylococcus simulans [23]) | MBC (Staphylococcus hominis [24])
128 µg/mL: MBC90 (Mammaliicoccus sciuri [7]) | MBC90 [14] | MBC90 [22] | MBC90 (Staphylococcus simulans [23]) | MBC90 (Staphylococcus hominis [24])
69%: Activity (Staphylococcus simulans [16]) | Activity [26] | Activity (Mammaliicoccus sciuri [27]) | Activity [32] | Activity (Staphylococcus hominis [37])
4%: Activity (Staphylococcus simulans [4])
64 µg/mL: MIC90 (Staphylococcus simulans [12]) | MIC90 (Staphylococcus hominis [19]) | MBC50 (Staphylococcus aureus [31])
18%: Activity [11] | Activity (Staphylococcus hominis [34])
8 µg/mL: MBC50 (Mammaliicoccus sciuri [7]) | MBC50 [14] | MBC50 [22] | MBC50 (Staphylococcus simulans [23]) | MBC50 (Staphylococcus hominis [24])
11%: Activity (Staphylococcus aureus [17])
7%: Activity (Mammaliicoccus sciuri [5]) | Activity (Staphylococcus hominis [28]) | Activity [35]
0%: Activity (Staphylococcus aureus [1])
75%: Activity [2] | Activity (Mammaliicoccus sciuri [8]) | Activity [18] | Activity (Staphylococcus simulans [25]) | Activity (Staphylococcus hominis [36])
512 µg/mL: MBC90 (Staphylococcus aureus [31])
70%: Activity (Staphylococcus aureus [21])
2 µg/mL: MBC (Staphylococcus aureus [31])
0.5 µg/mL: MBC (Staphylococcus hominis [6]) | MIC (Staphylococcus hominis [10]) | MIC50 (Staphylococcus hominis [10]) | MIC (Mammaliicoccus sciuri [13]) | MIC50 (Mammaliicoccus sciuri [13]) | MIC (Staphylococcus simulans [15]) | MIC50 (Staphylococcus simulans [15]) | MBC [29] | MBC (Mammaliicoccus sciuri [33])
32 µg/mL: MIC90 (Staphylococcus hominis [10]) | MIC90 (Mammaliicoccus sciuri [13]) | MIC90 (Staphylococcus simulans [15])
4 µg/mL: MBC50 (Staphylococcus hominis [6]) | MBC50 [29] | MBC50 (Mammaliicoccus sciuri [33])
